Only some compounds are listed: those with a hit (about 1.4% of all), similar ones and a draw of the others.
T cell modulator = modulators of CD8 T cell-vesicle binding, primary screen, mouse 2C CD8+ T cells, flow cytometry; 2C CD8+ T cell-vesicle binding; stronger effect = lower value; response (vesicle binding), % at 7 µM; AID 2052, 2009; hit rate 0.068% among 330,000;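 active means response, share of CD8 T cells binding vesicles, and their 90th percentile fluorescence all below set limits, cut at about 80% in these data, passing the limit was not always enough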;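 further: values below 100% mean blocked vesicle binding to the CD8+ T cells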
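incubation = binding step 1.5 h, 37 °C, antibody labelling 20 min, ice | test system = 2C mouse CD8+ T cells | read-out basis = percent CD8+ FL2 mean versus row control | controls = Peptide-free naked vesicles (low) and QL9 vesicles with 0.7% DMSO vehicle (high) | detection = flow cytometry of vesicle-bound cells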
Vif imaging = HIV Vif self-association inhibitors, primary screen, imaging, HEK293T, single point; HEK293T cells, Vif self-association by quenched fluorescence, 24 h; inhibition, % at 7.49 µM; hit rate 0.35% among 340,000; AID 602346, 2012; in the data active means inhibition above about 50%, passing the limit was not always enough; inconclusive means no clear call, values can overlap the other calls; inactive means below about 31%
Myeloid diff MLP = induction of myeloid progenitor differentiation, primary screen, cell-based, flow cytometry, MLPCN library | ER-HoxA9 myeloid progenitors, lysozyme-GFP differentiation | calls only at 10 µM | hit rate 1% among 360,000 | AID 624256, 2012;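 active means normalized GFP-positive differentiation at or above the plate's own cutoff, the solvent-only control mean plus 3 SD; inconclusive means no clear call, values can overlap the other calls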;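 further: cells exposed to compound for four days before flow analysis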
CASP6 VEID inh = human caspase-6 inhibitors, primary screen, biochemical, VEID-R110 fluorescence, single point, set 2; AID 686996, 2013; inhibition, % at 12.5 µM; purified caspase-6, Z-VEID-R110 cleavage fluorescence; hit rate 0.53% among 350,000; P55212;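 active means mean inhibition across replicates at least about 35%, with every replicate also reaching that limit, limit read from the data; inconclusive means only one of the two criteria met; inactive means neither criterion met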;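 further: 0% = median of neutral control wells and 100% = no fluorescence left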
Target sequence (P55212 24-179 limits assumed): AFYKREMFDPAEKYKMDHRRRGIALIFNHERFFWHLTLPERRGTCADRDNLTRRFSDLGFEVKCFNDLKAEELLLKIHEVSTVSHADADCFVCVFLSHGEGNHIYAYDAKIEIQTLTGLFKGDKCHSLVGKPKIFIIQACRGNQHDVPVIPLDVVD
Target sequence (P55212 194-293 limits assumed): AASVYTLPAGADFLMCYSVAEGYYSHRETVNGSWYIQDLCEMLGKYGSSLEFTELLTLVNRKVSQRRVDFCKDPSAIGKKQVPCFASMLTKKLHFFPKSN
Starred values were filed as active, the others as inactive; i = inactive; ? = inconclusive; . = not tested or not shown; + = active, no number.

SMILES | T cell modulator | Vif imaging | Myeloid diff MLP | CASP6 VEID inh
COc1ccc(/C=C/C(=O)c2cc(F)ccc2OC(=O)c2ccccc2OC)cc1OC | . | 90.7* | . | -0.6
CO[C@H]1CN(C)C(=O)c2ccc(NS(C)(=O)=O)cc2OC[C@H](C)N(Cc2ccccc2)C[C@@H]1C | . | . | . | -1.5
NC(=S)NN=C(c1ccc(F)cc1)C1CC1 | . | 69.9* | i | -1.3
O=C(N/N=C/c1ccco1)c1ccccc1OCc1ccc(Br)cc1 | 156.9 | 2.9 | + | 1.0
Cc1cc(NC(=O)CSc2nc3ccccc3c(=O)n2-c2ccccc2)no1 | 282.1 | 54.9* | i | -4.4
COc1ccc(Cc2c(-c3ccco3)nc3c(C)cc(Br)cn23)c(C)c1 | . | . | i | 38.9*
CCN1CCN(C2=C(NS(=O)(=O)c3ccc(Br)cc3)C(=O)c3ccccc3C2=O)CC1 | 420.0 | -20.0 | i | 68.5*
CN(Cc1ccco1)C(=O)CSc1nn2c(=O)c(C(C)(C)C)nnc2s1 | 304.9 | -1.7 | i | 43.2*
Cc1cccc(-c2nnc(SCC#N)n2C)c1 | 132.4 | -29.8 | i | -0.2
Cc1csc(NC(=O)CSc2ncnc3c2cnn3-c2ccccc2Cl)n1 | 143.4 | 73.4* | i | .
Cc1cccc(C(=O)NCCC(=O)NCc2ccccc2Cl)c1 | 993.4 | 53.6* | i | -4.1
CCC(C)[C@H](NC(=O)NC1CCCc2ccccc21)C(=O)OC (some centres undefined) | 244.6 | 10.6 | i | -4.0
CN(C)C(=O)C[C@H]1CC[C@@H]2[C@H](COC[C@@H](O)CN2C(=O)C2CC2)O1 | . | . | . | -0.5
CCCN1C[C@H](C)[C@H](OC)CN(C)C(=O)c2cc(NS(=O)(=O)c3cn(C)cn3)ccc2OC[C@@H]1C | . | . | . | 11.1
CCCCn1c(NC(=O)c2ccccc2Cl)c(C#N)c2nc3ccccc3nc21 | 252.7 | -29.5 | + | .
N#Cc1c(NC(=O)c2ccccc2Cl)n(Cc2ccccc2)c2nc3ccccc3nc12 | 619.4 | -16.7 | + | 100.0*
CS(=O)(=O)Nc1ccccc1C(=O)Nc1ccc2c(c1)OCCO2 | 448.8 | -1.8 | + | .
CCOC(=O)c1oc2ccccc2c1CN1CC(C)OC(C)C1 (centres undefined) | 298.2 | -1.4 | i | -2.8
COc1cc(CNc2ccc3[nH]c(=O)[nH]c3c2)ccc1OCc1ccc(C)cc1 | 145.4 | -8.5 | i | 2.1
Cc1ccc(C(=O)N/N=C/c2ccc(OC(=O)c3ccccc3Cl)cc2)cn1 | 189.7 | 57.8* | i | 0.1
CCOc1ccc(CN(C)C(=O)[C@H](Cc2ccccc2)NC(=O)OCc2ccccc2)cc1OC | 644.7 | -4.1 | + | -2.1
COc1ccc(Cl)cc1NC(=S)N1CCN(C(=O)C2CCCO2)CC1 (centres undefined) | 719.2 | 1.5 | i | -1.1
C[C@@H]1CCCCO[C@H](CN(C)C(=O)Nc2ccc3c(c2)OCO3)[C@H](C)CN([C@H](C)CO)C(=O)c2cc(NS(=O)(=O)c3cn(C)cn3)ccc2O1 | . | . | . | -0.5
O=C(NN=C1CCC(c2ccccc2)CC1)c1cc2c(s1)CCCC2 (centres undefined) | 238.8 | 7.1 | i | -0.8
CN1CCN(c2cc(-c3ccccc3)nc3cc(-c4ccc(F)cc4)nn23)CC1 | 171.6 | . | i | .
SMILES | T cell modulator | Vif imaging | Myeloid diff MLP | CASP6 VEID inh
O=C(C[C@H]1C=C[C@H](NC(=O)c2ccccc2)[C@@H](CO)O1)NCCc1ccncc1 | . | . | . | -4.7
C[C@@H]1CCCCO[C@H](CN(C)C(=O)c2ccccc2)[C@@H](C)CN([C@@H](C)CO)C(=O)c2cc(NC(=O)c3ccccc3)ccc2O1 | . | . | . | 1.8
COc1ccc(-c2ccc(C(=O)NCc3ccccc3)c3occc23)c(C)c1 | . | ? | i | 0.9
O=C(N/N=C/C1CC=CCC1)c1ccccc1O (centres undefined) | 301.4 | -7.5 | i | .
OCC1OC(n2cnc3c(NCc4ccco4)ncnc32)C(O)C1O (centres undefined) | . | 53.8* | ? | -4.4
Cc1ccccc1N(C(=O)c1csnn1)C(C(=O)NC1CCCCC1)c1ccncc1 (centres undefined) | 310.3 | -11.5 | + | 2.2
CCO[C@@H]1OC(C(=O)N2CCOCC2)=C[C@H](C2CCCCC2)[C@H]1CCCO | 122.2 | -2.3 | + | -3.1
CCOc1ccccc1C(=O)OCC(=O)Nc1ncc(C(F)(F)F)cc1Cl | 259.4 | 11.7 | i | .
CC(=O)Nc1ccc(S(=O)(=O)Nc2nc3ccccc3nc2Nc2ccc(C(=O)O)c(O)c2)cc1 | 291.1 | 0.9 | i | 72.7*
COc1ccccc1-c1ccc2c(c1)[C@H]1[C@H](CCN1S(=O)(=O)c1ccccc1F)[C@H](CO)N2 | . | . | . | 0.5
Cc1cccn2c(=O)c(/C=C(\C#N)C(=O)NCc3ccco3)c(N3CCCCC3)nc12 | 302.8 | -17.8 | + | 0.3
CCOc1ccc(S(=O)(=O)n2cc(F)c(=O)[nH]c2=O)cc1 | 313.5 | -2.3 | + | 2.8
COc1cc(N2CCCC2)c(OC)cc1/C=C(/C#N)c1ccc(Br)cc1 | 381.2 | 9.2 | + | .
